Compound activity (PubChem BioAssay)
In the library only some 4.3% were active in any assay of this set; here they are far more common.
TAAR1 ag – agonists of human TAAR1; actives 0.99% (n = 360,000); CHO RD-HGA16 TAAR1, Fluo-8 calcium fluorescence; vehicle wells 0%, saturating PEA agonist 100%; activation, % at 3 µM; Q96RJ0;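 active means activation above the mean activation of all test compounds in the run plus 3 SD, cut at about 38% in these data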
Target sequence (Q96RJ0 whole entry, looked up): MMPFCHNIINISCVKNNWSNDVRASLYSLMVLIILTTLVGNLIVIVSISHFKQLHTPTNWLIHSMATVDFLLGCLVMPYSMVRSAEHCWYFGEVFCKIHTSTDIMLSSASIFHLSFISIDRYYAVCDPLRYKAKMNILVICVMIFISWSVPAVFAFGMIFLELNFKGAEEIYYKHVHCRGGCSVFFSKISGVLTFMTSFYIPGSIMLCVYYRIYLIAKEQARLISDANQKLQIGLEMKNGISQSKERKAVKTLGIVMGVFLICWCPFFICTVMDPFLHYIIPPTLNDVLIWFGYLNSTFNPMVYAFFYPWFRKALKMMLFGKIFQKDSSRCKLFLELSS
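Repeats: no replicates (n 1) | Material: CHO-derived RD-HGA16 cells with stable Gα16 and human TAAR1 | Technique: Kinetic Fluo-8 calcium fluorescence | Schedule: 17-24 h seeding, 75 min 37 °C dye, 30 min RT | Evaluation: % activation from peak over basal fluorescence ratio, DMSO-to-PEA scaled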
TAAR1 antag – human TAAR1 antagonism. Q96RJ0. CHO RD-HGA16 TAAR1, Fluo-8 calcium fluorescence, antagonist. actives 1.5% (n = 360,000). inhibition, % at 3 µM;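 active means inhibition above a per-plate cutoff, the mean inhibition of test compounds on that plate plus 3 SD, cut at about 49% in these data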
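Test system: hTAAR1-expressing CHO RD-HGA16 cells, Gα16-coupled; Probe or stimulus: EC80 β-phenethylamine stimulus; Compound dosing: single nominal final test compound concentration of 3 µM; Timing: 140 s kinetic read after compound, 140 s after agonist; Signal: Fluo-8 calcium-sensitive fluorescence; Measure: % inhibition of agonist calcium response; Controls: DMSO and EC80 PEA controls.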
HTR2A ag – activates the mouse 5-HT2A serotonin receptor; P35363; CHO-K1 mHTR2A beta-arrestin complementation, luminescence; percent of 30 µM serotonin response; activation, % at 7.6 µM; AID 624169; actives 0.66% (n = 360,000);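 active means activation above a run cutoff, the mean activation of all tested compounds plus 3 SD, cut at about 14% in these data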
MC4R antagonist – antagonists of human melanocortin 4 receptor (MC4R) | P32245 | MC4R-expressing cells, MTII-stimulated cAMP, LANCE TR-FRET | inhibition, % at 6.5 µM | actives 0.48% (n = 360,000) | AID 540295;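 active means inhibition above its plate's cutoff, the mean of tested wells on that plate plus 3 SD, cut at about 29% in these data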
Target sequence (P32245 whole entry, looked up): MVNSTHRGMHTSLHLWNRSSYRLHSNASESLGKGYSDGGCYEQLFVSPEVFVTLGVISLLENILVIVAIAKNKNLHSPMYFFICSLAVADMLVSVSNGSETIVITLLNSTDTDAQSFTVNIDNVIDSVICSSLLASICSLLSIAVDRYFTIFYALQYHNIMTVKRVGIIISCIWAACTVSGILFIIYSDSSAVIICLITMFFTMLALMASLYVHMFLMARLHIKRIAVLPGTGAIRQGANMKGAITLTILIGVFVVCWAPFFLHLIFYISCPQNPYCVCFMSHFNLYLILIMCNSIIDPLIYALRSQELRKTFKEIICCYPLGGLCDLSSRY
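Assay system: human MC4R-expressing U2OS cells; reagent: Melanotan II stimulation of cells; dosing: 6.5 µM single dose; timing: compound 30 min, challenge 1 h, detection 1 h; signal: TR-FRET cAMP assay; replicates: one well per compound, no replicates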
MC4R ag barr – activates human MC4R beta-arrestin recruitment | P32245 | U2OS MC4R beta-arrestin complementation, luminescence; percent of melanotan II response, DMSO zero | activation, % at 8.9 µM | actives 0.98% (n = 360,000) | AID 540308;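 active means activation above a per-plate cutoff, the mean activation of sample wells on that plate plus 3 SD, cut at about 8% in these data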
Beta2AR agonist – agonists of human beta-2 adrenergic receptor inducing internalization; actives 0.43% (n = 340,000); response, % (concentration not given with the values); Am2.2-beta2AR cells, FAP receptor internalization, flow cytometry; P07550;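 active means response above a set limit, near 3 SD of response in nonfluorescent compounds, cut at about 42% in these data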
TAAR1 ag confirm – human TAAR1 agonism, confirmed | actives 82% (n = 2,400) | shares compounds with TAAR1 ag | activation, % at 3 µM | CHO RD-HGA16 TAAR1, Fluo-8 calcium fluorescence; scaled: DMSO 0%, maximal phenethylamine 100% | AID 651783;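 active means activation above a cutoff set at the run's mean compound activation plus 3 SD, cut at about 39% in these data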
Ga16 nonsel ag – nonselective agonist in parental cells, TAAR1 agonist counter-screen; shares compounds with TAAR1 ag; actives 50% (n = 2,400); CHO-Ga16 parental, Fluo-8 calcium fluorescence; normalized to maximal ATP response, DMSO zero; activation, % at 3 µM; AID 651787;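 active means activation above the run cutoff, the mean activation over all tested wells plus 3 SD, cut at about 12% in these data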
TAAR1 desens – TAAR1 response desensitization, agonist counter-screen | AID 651951 | actives 46% (n = 2,400) | shares compounds with TAAR1 ag | inhibition, % at 3 µM | CHO RD-HGA16 hTAAR1, Fluo-8 calcium, beta-PEA response inhibition;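 active means inhibition above the run cutoff, the mean inhibition of all test compounds plus 3 SD, cut at about 49% in these data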;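 further: beta-PEA stimulus applied at its EC80; loss of beta-PEA calcium signal after compound pretreatment read as receptor desensitization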
Ga16 nonsel ant – counter-screen for TAAR1 agonists: nonselective Ga16 antagonists | shares compounds with TAAR1 ag | CHO-Ga16 ATP-induced calcium, Fluo-8 fluorescence | inhibition, % at 3 µM | actives 39% (n = 2,400) | AID 651952;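 active means inhibition above the plate's mean compound inhibition plus 3 SD, computed per plate, cut at about 22% in these data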
A number is an active result; n = inactive; x = not tested or not shown.

SMILES | TAAR1 ag | TAAR1 antag | HTR2A ag | MC4R antagonist | MC4R ag barr | Beta2AR agonist | TAAR1 ag confirm | Ga16 nonsel ag | TAAR1 desens | Ga16 nonsel ant
CNC(C)Cc1ccccc1 (stereo unspecified) | 63 | 66 | n | n | n | n | 94 | 19 | 83 | n
COc1cc2c(cc1/C=C/[N+](=O)[O-])OCO2 | n | n | n | n | n | n | x | x | x | x
O=C1NC(=O)C(=Cc2ccc(Sc3ccccc3)o2)C(=O)N1 | n | n | n | n | n | n | x | x | x | x
CCOC(=O)[C@]12Cc3ccccc3[C@H]1N(Cc1ccccc1)C(=O)c1cc(F)c(F)cc12 | n | n | n | x | x | x | x | x | x | x
COc1cc(/C=C/[N+](=O)[O-])ccc1OC(=O)c1cccnc1 | 56 | n | n | n | n | n | 87 | 62 | 67 | 60
COc1ccc(CCNCc2ccncc2)cc1 | 46 | n | n | n | n | n | 67 | n | n | n
O=C1NC(=O)N(c2ccc(Cl)cc2)C(=O)/C1=C\c1ccc(Sc2nc3ccccc3[nH]2)o1 | 60 | n | n | n | n | n | n | n | n | n
CC(C)NC(=O)Cn1cc(C(=O)c2ccccc2F)c2ccccc21 | n | n | n | n | n | n | x | x | x | x
CC1(C)OC(c2ccccc2)=C/C(=C/C=C2C(=O)NC(=O)NC2=O)O1 | 98 | 70 | n | n | n | n | n | 21 | n | 33
COc1cccc(C)c1NC1=NCCO1 | 87 | 61 | n | n | n | x | 92 | n | 87 | n
CCCCN1C(=O)NC(=O)C2(Cc3c(nc4c(C)cccn4c3=O)N3CCc4ccccc4C32)C1=O (stereo unspecified) | 57 | n | n | n | n | n | 72 | 28 | 49 | 27
O=C(NCCN1CCC2(CC1)C(=O)NCN2c1ccccc1)c1ccc(Cl)cc1 | 108 | 105 | x | x | x | x | 92 | 72 | 106 | 100
CN1CC(C(=O)c2ccccc2)C(c2ccccc2)C1 (stereo unspecified) | 55 | n | n | n | n | n | 76 | n | n | n
CCCCN1C(=O)NC(=O)C2(Cc3c(nc4ccccn4c3=O)N3CCc4ccccc4C32)C1=O (stereo unspecified) | 61 | n | n | n | n | n | 90 | 33 | n | n
c1ccc2c(NC3=NCCS3)cccc2c1 | 43 | n | n | n | n | n | 82 | 15 | n | n
COc1ccc(NC(=O)C2C3CCC(O3)C2C(=O)O)c(OC)c1 (stereo unspecified) | n | n | n | n | n | n | x | x | x | x
Cn1cccc1CNCCc1ccc(F)cc1 | 49 | n | n | n | n | n | 82 | n | 54 | n
CN1CC(C(=O)c2ccc(Cl)cc2)C(c2ccccc2F)C1 (stereo unspecified) | 45 | n | n | n | n | n | 74 | n | n | n
O=C(NCCN1CCC2(CC1)C(=O)NCN2c1ccccc1)c1ccc(F)cc1 | 98 | 100 | x | x | x | x | 63 | 50 | 95 | 79
Fc1ccc(CCNCc2ccccc2Cl)cc1 | 64 | n | n | n | n | n | 62 | n | n | n
COc1cc(O)cc2c1C(=O)O[C@@H](C)CCCC(=O)CCCCC2 | 62 | n | n | n | n | n | n | n | n | n
O=C(NCCN1CCC2(CC1)C(=O)NCN2c1ccccc1)c1cccs1 | n | n | x | x | x | x | x | x | x | x
CCOC(=O)[C@]12Cc3cc(C)ccc3[C@H]1N(C1CCCCC1)C(=O)c1ccccc12 | n | n | n | x | x | x | x | x | x | x
CC(C)(C)n1nnnc1C(CCc1ccccc1)N1CCC(n2c(=O)[nH]c3ccccc32)CC1 (stereo unspecified) | n | n | n | x | x | x | x | x | x | x
CC1(C)CSC(=NCc2ccccc2)N1 | 132 | 88 | n | n | n | n | 111 | 81 | 95 | 68
SMILES | TAAR1 ag | TAAR1 antag | HTR2A ag | MC4R antagonist | MC4R ag barr | Beta2AR agonist | TAAR1 ag confirm | Ga16 nonsel ag | TAAR1 desens | Ga16 nonsel ant
C1=C(CCNCc2ccccc2)CCCC1 | n | n | n | n | n | n | x | x | x | x
COc1ccc(CCNCc2cc(OC)cc(OC)c2)cc1 | n | n | n | n | n | x | x | x | x | x
CC(Cc1ccccc1Sc1ccccc1)N(C)C (stereo unspecified) | 48 | n | n | n | n | n | 70 | n | n | n
CC1OC(NCCc2ccccc2)C(O)C(O)C1O (stereo unspecified) | x | x | n | n | n | n | x | n | x | n
O=C(Cn1ncc2c3ccccc3n(Cc3ccc(F)cc3)c2c1=O)N1CCC2(CC1)OCCO2 | x | x | n | n | n | n | x | x | x | x
O=C(NCCN1CCC2(CC1)C(=O)NCN2c1ccccc1)c1ccc2ccccc2c1 | 112 | 105 | x | x | x | x | 91 | 66 | 107 | 101
O=C1NCN(c2ccccc2)C12CCNCC2 | n | n | n | n | n | n | x | x | x | x
COc1cc(CCN)ccc1O | 90 | n | n | n | n | n | 87 | n | 67 | n
N[C@H](CO)Cc1ccccc1 | 52 | n | n | n | n | n | 74 | n | n | n
CCCn1cc(C(=O)O)cn1 | n | n | n | n | n | n | x | x | x | x
C=CCC1([C@@H](C)CCC)C(=O)NC(=O)NC1=O | n | n | n | n | n | n | x | x | x | x
COc1ccc(CCN)cc1S(N)(=O)=O | n | n | n | x | x | x | x | x | x | x
CCCC[N+]12CCC(CC1)C(Cc1ccccc1)C2 (stereo unspecified) | n | n | n | n | n | n | x | x | x | x
Fc1ccc(CNCCc2ccccc2)cc1 | 49 | n | n | n | n | n | 76 | 15 | n | n
Cc1cccc(N2CCN(Cc3ccc4c(c3)OCO4)CC2)c1C | n | n | n | n | n | n | x | x | x | x
O=C1NCN(c2ccccc2)C12CCN(C(c1cc3ccccc3o1)c1nnnn1Cc1ccccc1)CC2 (stereo unspecified) | n | n | n | x | x | x | x | x | x | x
COC(=O)C1=C(c2cccc(OCc3ccccc3)c2)C[C@@H]2CC[C@H]1N2C(=O)NCc1ccccc1OC | n | n | n | n | n | n | x | x | x | x
Cc1cccn2c(=O)c3c(nc12)N1CCCCCC1C1(C3)C(=O)N(C)C(=O)N(C)C1=O (stereo unspecified) | n | n | n | n | n | n | x | x | x | x
COc1cccc(CC(=O)N(C)C2CCCN(Cc3ccccc3F)C2)c1 (stereo unspecified) | n | n | n | n | n | n | x | x | x | x
CCCC1(CC(C)CC)C(=O)NC(=O)NC1=O (stereo unspecified) | 51 | n | n | n | n | x | 78 | n | n | n
